ChEMBL document CHEMBL3414536 (Eur J Med Chem, 2015)

What was measured:
Hs 683 = test: Cytostatic activity against human Hs683 cells after 72 hrs by videomicroscopy; assay type: functional, cell-based; conditions: Hs 683, 72 h
[1] = Aqueous solubility of the compound; assay type: physicochemical; conditions: buffer
Method in brief: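 Solubility measured at pH 7.4, room temperature, by a previously described protocol; reported in µg/ml.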

A549 = test: Cytotoxicity against human A549 cells by MTT assay; assay type: functional, cell-based
Method in brief: (§1)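 Human cancer cell lines were cultured for three days with or without compound at 10 nM to 100 µM and read by MTT colorimetric assay. IC50 is the concentration reducing global growth by 50% relative to untreated controls.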

SK-MEL-28 [2] = test: Cytotoxicity against human SK-MEL-28 cells by MTT assay; assay type: functional, cell-based; method in brief: as §1
[3] = Cytotoxicity against human Hs683 cells by MTT assay; assay type: functional, cell-based; conditions: Hs 683; method in brief: as §1
[4] = Cytotoxicity against human U373 cells by MTT assay; assay type: functional, cell-based, U-373MG ATCC; conditions: U373 MG; method in brief: as §1
T98G = test: Cytotoxicity against human T98G cells by MTT assay; assay type: functional, cell-based; method in brief: as §1
SK-MEL-28 [5] = test: Cytostatic activity against human SK-MEL-28 cells after 72 hrs by videomicroscopy; assay type: functional, cell-based; conditions: SK-MEL-28, 72 h
[6] = Cytostatic activity against human U373 cells after 72 hrs by videomicroscopy; assay type: functional, cell-based, U-373MG ATCC; conditions: U373 MG

| SMILES | IC50 (Hs 683) | solubility ([1]; read-out: solubility) | IC50 (A549) | IC50 (SK-MEL-28 [2]) | IC50 [3] | IC50 [4] | IC50 (T98G) | further results |
| --- | --- | --- | --- | --- | --- | --- | --- | --- |
| Cc1c2c(cc[n+]1CCC(C)C)c1ccc(OCc3ccccc3)cc1n2Cc1ccccc1 | 0.4 µM | – | – | – | – | – | – | – |
| Cc1c2c(cc[n+]1Cc1ccc(F)cc1)c1ccc(OCc3cccc(F)c3)cc1n2Cc1cccc(F)c1.[Br-] | – | – | – | – | – | – | – | solubility [1]: 2.4 µg/mL |
| Cc1c2c(cc[n+]1Cc1ccccc1)c1ccc(OCC3CCCCC3)cc1n2CC1CCCCC1.[Br-] | 0.4 µM | < 1.7 µg/mL | – | – | – | – | – | – |
| Cc1c2c(cc[n+]1Cc1ccccc1F)c1ccc(OCC3CCCCC3)cc1n2CC1CCCCC1 | 0.3 µM | – | – | – | – | – | – | – |
| CCCn1c2cc(OCc3ccccc3)ccc2c2cc[n+](Cc3ccccc3F)c(C)c21 | 0.5 µM | – | – | – | – | – | – | – |
| Cc1nccc2c3ccc(OCc4cccc(F)c4)cc3n(Cc3cccc(F)c3)c12 | 17 µM | – | – | – | – | – | – | – |
| Cc1c2c(cc[n+]1Cc1ccccc1)c1ccc(OCc3ccccc3)cc1n2Cc1ccccc1.[Br-] | – | 72.5 µg/mL | – | – | – | – | – | – |
| Cc1c2c(cc[n+]1Cc1ccccc1F)c1ccc(OCc3ccccc3)cc1n2Cc1ccccc1 | 0.4 µM | – | – | – | – | – | – | – |
| Cc1c2c(cc[n+]1CCC(C)C)c1ccc(OCCC(C)C)cc1n2CCc1nnn[nH]1 | – | – | > 100 µM | > 100 µM | > 100 µM | – | – | – |
| Cc1c2c(cc[n+]1CC(=O)c1ccccc1)c1ccc(OCc3ccccc3)cc1n2Cc1ccccc1 | 26 µM | – | – | – | – | – | – | – |

Continued, in another order:

| IC50 (Hs 683) | solubility ([1]; read-out: solubility) | SMILES | IC50 (A549) | IC50 (SK-MEL-28 [2]) | IC50 [3] | IC50 [4] | IC50 (T98G) | further results |
| --- | --- | --- | --- | --- | --- | --- | --- | --- |
| 0.3 µM | – | Cc1c2c(cc[n+]1CCC(C)C)c1ccc(OCCC(C)C)cc1n2CCC(C)C | – | – | – | – | – | – |
| 3.1 µM | – | Cc1c2c(cc[n+]1Cc1ccccc1)c1ccc(OCCC(C)C)cc1n2CCC(C)C | – | – | – | – | – | – |
| – | > 219 µg/mL | Cc1c2c(cc[n+]1CCC(C)C)c1ccc(OCCO)cc1n2CCO.[Br-] | > 100 µM | > 100 µM | > 100 µM | > 100 µM | – | – |
| – | > 206 µg/mL | Cc1c2c(cc[n+]1CCO)c1ccc(OCCO)cc1n2CCO.[Br-] | 51 µM | 51 µM | > 100 µM | > 100 µM | – | – |
| – | 174 µg/mL | CCCOc1ccc2c3cc[n+](CC)c(C)c3n(CCC)c2c1.[Br-] | 0.7 µM | 8 µM | 2 µM | 35 µM | 22 µM | – |
| – | 196 µg/mL | CCCOc1ccc2c3cc[n+](CCC(C)C)c(C)c3n(CCC)c2c1.[Br-] | 2 µM | 3 µM | 1 µM | 22 µM | 4 µM | – |
| – | 207 µg/mL | CCCn1c2cc(OCc3ccccc3)ccc2c2cc[n+](CC)c(C)c21.[Br-] | 2 µM | 4 µM | 3 µM | 22 µM | 11 µM | – |
| 1 µM | 164 µg/mL | CCCn1c2cc(OCc3ccccc3)ccc2c2cc[n+](CCC(C)C)c(C)c21.[Br-] | 0.3 µM | 1 µM | 0.3 µM | 2 µM | 1.5 µM | IC50 (SK-MEL-28 [5]): 1 µM; IC50 [6]: 1 µM |
| – | 207 µg/mL | CCCn1c2cc(OCc3ccccc3)ccc2c2cc[n+](CC(C)C)c(C)c21.[Br-] | 0.8 µM | 0.6 µM | 0.4 µM | 1 µM | 3.8 µM | – |
| 1 µM | 186 µg/mL | CCCn1c2cc(OCCC(C)C)ccc2c2cc[n+](CC)c(C)c21.[Br-] | 0.2 µM | 1 µM | 0.09 µM | 0.6 µM | 0.9 µM | IC50 (SK-MEL-28 [5]): 1 µM; IC50 [6]: 1 µM |
| – | 185 µg/mL | CCCn1c2cc(OCCC(C)C)ccc2c2cc[n+](CCC)c(C)c21.[Br-] | 0.3 µM | 0.9 µM | 0.04 µM | 0.6 µM | 1.2 µM | – |
